The species entered for data set [1] is Rattus norvegicus. Nature of the data set: Toxicity in Sprague-Dawley rat spinal nerve ligation-induced neuropathic pain model assessed as reduction of righting at 10 to 300 ug, it. Type of data set: organism-based. The conditions noted are these: in vivo, icv_or_intrathecal.
The species named for data set [2] is Rattus norvegicus. The experiment in a line: Toxicity in Sprague-Dawley rat spinal nerve ligation-induced neuropathic pain model assessed as reduction of stepping at 10 to 300 ug, it. Type of data set: organism-based. Conditions: in vivo, icv_or_intrathecal.
The species named for data set [3] is Rattus norvegicus. Nature of the data set: Toxicity in Sprague-Dawley rat spinal nerve ligation-induced neuropathic pain model assessed as reduction of corneal and pinna reflexes at 10 to 300 ug, it. The format is organism-based, Cornea. The conditions noted are these: in vivo, icv_or_intrathecal.
Data set [4] concerns the target Voltage-dependent T-type calcium channel subunit alpha-1G (Homo sapiens) (UniProt O43497). Nature of the data set: Inhibition of human recombinant Cav3.1 expressed in HEK-293 cell assessed as current density at 500 uM after 3 hrs by whole cell patch clamp technique. Type of data set: cell-based. The conditions noted are these: HEK293. A digest of the protocol:
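HEK-293 cells stably expressing CaV3.1a (no auxiliary subunits) were re-seeded on poly-L-lysine coverslips and recorded ~4 h later. Cells were incubated 3 h with 500 µM. Whole-cell current–voltage relationships were recorded at 22–24 °C, normalized to Cm; n = 5–6.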
Background: Patch clamp records ionic current or voltage across a cell membrane.

Data set [5] addresses Cav1.3/Cav beta3 complex (Rattus norvegicus) (UniProt P27732+P54287). The experiment in a line: Inhibition of rat recombinant Cav1.3/Cavbeta3 expressed in HEK-293 cell assessed as current density at 500 uM after 3 hrs by whole-cell patch clamp technique. Type of data set: cell-based. Conditions: HEK293. The essentials:
(§1)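 Rat CaV1.3α1 (pcDNA6/His) was transiently co-transfected with β3, with or without α2δ-1, plus GFP into HEK-293 cells. Cells were incubated 3 h with 500 µM, then whole-cell Ba²⁺ current–voltage relationships were recorded at 22–24 °C, normalized to membrane capacitance. n = 9 with α2δ-1; n = 5–7 without.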

The test system of data set [6] is HEK293. Nature of the data set: Inhibition of rabbit recombinant Cav2.2/rat recombinant Cavbeta3 expressed in HEK-293 cell assessed as current density at 500 uM after 3 hrs by whole-cell patch clamp technique. The format is cell-based. A digest of the protocol: (§2)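 HEK-293 cells were transiently co-transfected (lipofection) with CaV subunit cDNAs plus a GFP plasmid. Cells were split at ~10% confluence 2 days later and GFP-positive cells recorded ~4 h after. Cells were preincubated 1–3 h in medium with 500 µM compound (water stock). Whole-cell Ba²⁺ currents were recorded at 22–24 °C with CsCl/EGTA/MgATP pipette solution, pH 7.1, P/4 leak subtraction, normalized to Cm, within 15 min of break-in. Pulses were 140 ms from Vh −80 mV. Student's t-test.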

The subject of data set [7] is HEK293. Nature of the data set: Inhibition of rabbit recombinant Cav2.2/rat recombinant Cavbeta3/Cavalpha2delta-1 expressed in HEK-293 cell assessed as hyperpolarizing shift in half-inactivation potential at 500 uM after 3 hrs by whole cell patch clamp technique. Conditions: in the assay text read “depolarizing” for “hyperpolarizing”. The format is cell-based. The essentials:
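Transiently transfected CaV2.2α1/β3/α2δ-1 HEK-293 cells were treated 3 h with 500 µM in culture medium. Whole-cell recording at 22–24 °C. 2 s prepulses of various amplitudes from Vh −80 mV, then test pulses to +20 mV. Steady-state inactivation was fitted with a Boltzmann equation to give V½ and slope; n = 4–6.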

For data set [8], the system named is HEK293. The experiment in a line: Inhibition of rabbit recombinant Cav2.2/rat recombinant Cavbeta3/Cavalpha2delta-1 expressed in HEK-293 cell assessed as decrease in inward current at 500 uM at voltages from -20 to +30 mV after 3 hrs by whole-cell patch clamp technique. The format is cell-based. A digest of the protocol:
as §2

Data set [9] concerns HEK293. The experiment in a line: Inhibition of rabbit recombinant Cav2.2/rat recombinant Cavbeta3/Cavalpha2delta-1 expressed in HEK-293 cell assessed as inhibition of channel current at 500 uM by whole-cell patch clamp technique. Type of data set: cell-based. The essentials:
as §2

For data set [10], the system named is HEK293. Nature of the data set: Inhibition of rabbit recombinant Cav2.2/rat recombinant Cavbeta3/Cavalpha2delta-1 expressed in HEK-293 cell assessed as decrease in current density at 500 uM at holding potential of -80 mV after 3 hrs by whole-cell patch clamp technique. The format is cell-based. A digest of the protocol: as §2
Data set [11] relates to HEK293. The experiment in a line: Inhibition of rabbit recombinant Cav2.2/rat recombinant Cavbeta3/Cavalpha2delta-1 expressed in HEK-293 cell assessed as current density at 500 uM at holding potential of -80 mV after 1 to 2 hrs by whole-cell patch clamp technique. Type of data set: cell-based. The essentials:
as §2

For data set [12], the system named is HEK293. The experiment in a line: Inhibition of rabbit recombinant Cav2.2/rat recombinant Cavbeta3/Cavalpha2delta-1 expressed in HEK-293 cell assessed as decrease in whole cell Ba2+ current at 500 uM at holding potential of -80 mV up to 3 hrs by whole-cell patch clamp technique. Type of data set: cell-based. The essentials: as §2
Data set [13] deals with Cav1.3/Cav beta3/Cav alpha2delta complex (Rattus norvegicus) (UniProt P54290+P27732+P54287). The experiment in a line: Inhibition of rat recombinant Cav1.3/Cavbeta3/Cavalpha2delta-1 expressed in HEK-293 cell assessed as decrease in current density at 500 uM after 3 hrs by whole-cell patch clamp technique. Type of data set: cell-based. Conditions: HEK293. The essentials:
as §1

Data set [14] deals with Rattus norvegicus. Nature of the data set: Anti-allodynic activity in Sprague-Dawley rat spinal nerve ligation-induced neuropathic pain model assessed as tactile allodynia at 10 to 300 ug administered intrathecally measured after 4 hrs by von frey filament based paw withdrawal threshold method. Type of data set: functional, organism-based. The essentials: (§3)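 Rats 140–160 g, 12/12 h light/dark, food and water ad libitum. Spinal nerve ligation under ketamine/xylazine (45:12 mg/kg i.p.). An intrathecal PE-10 catheter was placed to the lumbar level via the atlantooccipital membrane, followed by 5 d recovery. Rats with motor impairment were excluded. Bolus doses of 10–300 µg/rat were given to allodynic rats, against vehicle. 50% paw withdrawal threshold to von Frey filaments after 30–40 min acclimation on mesh.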

The subject of data set [15] is Rattus norvegicus. Nature of the data set: Anti-allodynic activity in Sprague-Dawley rat spinal nerve ligation-induced neuropathic pain model assessed as reversal of tactile allodynia at 10 to 300 ug administered intrathecally measured after 2 hrs by von frey filament based paw withdrawal threshold method. Type of data set: functional, organism-based. The essentials:
as §3

The subject of data set [16] is Rattus norvegicus. The experiment in a line: Anti-allodynic activity in Sprague-Dawley rat spinal nerve ligation-induced neuropathic pain model assessed as reversal of tactile allodynia at 10 to 300 ug administered intrathecally measured after 1 hr by von frey filament based paw withdrawal threshold method. Type of data set: functional, organism-based. A digest of the protocol:
as §3

Calls of active or inactive are those of the source.

Chain of Voltage-dependent T-type calcium channel subunit alpha-1G (Homo sapiens) (O43497 whole entry): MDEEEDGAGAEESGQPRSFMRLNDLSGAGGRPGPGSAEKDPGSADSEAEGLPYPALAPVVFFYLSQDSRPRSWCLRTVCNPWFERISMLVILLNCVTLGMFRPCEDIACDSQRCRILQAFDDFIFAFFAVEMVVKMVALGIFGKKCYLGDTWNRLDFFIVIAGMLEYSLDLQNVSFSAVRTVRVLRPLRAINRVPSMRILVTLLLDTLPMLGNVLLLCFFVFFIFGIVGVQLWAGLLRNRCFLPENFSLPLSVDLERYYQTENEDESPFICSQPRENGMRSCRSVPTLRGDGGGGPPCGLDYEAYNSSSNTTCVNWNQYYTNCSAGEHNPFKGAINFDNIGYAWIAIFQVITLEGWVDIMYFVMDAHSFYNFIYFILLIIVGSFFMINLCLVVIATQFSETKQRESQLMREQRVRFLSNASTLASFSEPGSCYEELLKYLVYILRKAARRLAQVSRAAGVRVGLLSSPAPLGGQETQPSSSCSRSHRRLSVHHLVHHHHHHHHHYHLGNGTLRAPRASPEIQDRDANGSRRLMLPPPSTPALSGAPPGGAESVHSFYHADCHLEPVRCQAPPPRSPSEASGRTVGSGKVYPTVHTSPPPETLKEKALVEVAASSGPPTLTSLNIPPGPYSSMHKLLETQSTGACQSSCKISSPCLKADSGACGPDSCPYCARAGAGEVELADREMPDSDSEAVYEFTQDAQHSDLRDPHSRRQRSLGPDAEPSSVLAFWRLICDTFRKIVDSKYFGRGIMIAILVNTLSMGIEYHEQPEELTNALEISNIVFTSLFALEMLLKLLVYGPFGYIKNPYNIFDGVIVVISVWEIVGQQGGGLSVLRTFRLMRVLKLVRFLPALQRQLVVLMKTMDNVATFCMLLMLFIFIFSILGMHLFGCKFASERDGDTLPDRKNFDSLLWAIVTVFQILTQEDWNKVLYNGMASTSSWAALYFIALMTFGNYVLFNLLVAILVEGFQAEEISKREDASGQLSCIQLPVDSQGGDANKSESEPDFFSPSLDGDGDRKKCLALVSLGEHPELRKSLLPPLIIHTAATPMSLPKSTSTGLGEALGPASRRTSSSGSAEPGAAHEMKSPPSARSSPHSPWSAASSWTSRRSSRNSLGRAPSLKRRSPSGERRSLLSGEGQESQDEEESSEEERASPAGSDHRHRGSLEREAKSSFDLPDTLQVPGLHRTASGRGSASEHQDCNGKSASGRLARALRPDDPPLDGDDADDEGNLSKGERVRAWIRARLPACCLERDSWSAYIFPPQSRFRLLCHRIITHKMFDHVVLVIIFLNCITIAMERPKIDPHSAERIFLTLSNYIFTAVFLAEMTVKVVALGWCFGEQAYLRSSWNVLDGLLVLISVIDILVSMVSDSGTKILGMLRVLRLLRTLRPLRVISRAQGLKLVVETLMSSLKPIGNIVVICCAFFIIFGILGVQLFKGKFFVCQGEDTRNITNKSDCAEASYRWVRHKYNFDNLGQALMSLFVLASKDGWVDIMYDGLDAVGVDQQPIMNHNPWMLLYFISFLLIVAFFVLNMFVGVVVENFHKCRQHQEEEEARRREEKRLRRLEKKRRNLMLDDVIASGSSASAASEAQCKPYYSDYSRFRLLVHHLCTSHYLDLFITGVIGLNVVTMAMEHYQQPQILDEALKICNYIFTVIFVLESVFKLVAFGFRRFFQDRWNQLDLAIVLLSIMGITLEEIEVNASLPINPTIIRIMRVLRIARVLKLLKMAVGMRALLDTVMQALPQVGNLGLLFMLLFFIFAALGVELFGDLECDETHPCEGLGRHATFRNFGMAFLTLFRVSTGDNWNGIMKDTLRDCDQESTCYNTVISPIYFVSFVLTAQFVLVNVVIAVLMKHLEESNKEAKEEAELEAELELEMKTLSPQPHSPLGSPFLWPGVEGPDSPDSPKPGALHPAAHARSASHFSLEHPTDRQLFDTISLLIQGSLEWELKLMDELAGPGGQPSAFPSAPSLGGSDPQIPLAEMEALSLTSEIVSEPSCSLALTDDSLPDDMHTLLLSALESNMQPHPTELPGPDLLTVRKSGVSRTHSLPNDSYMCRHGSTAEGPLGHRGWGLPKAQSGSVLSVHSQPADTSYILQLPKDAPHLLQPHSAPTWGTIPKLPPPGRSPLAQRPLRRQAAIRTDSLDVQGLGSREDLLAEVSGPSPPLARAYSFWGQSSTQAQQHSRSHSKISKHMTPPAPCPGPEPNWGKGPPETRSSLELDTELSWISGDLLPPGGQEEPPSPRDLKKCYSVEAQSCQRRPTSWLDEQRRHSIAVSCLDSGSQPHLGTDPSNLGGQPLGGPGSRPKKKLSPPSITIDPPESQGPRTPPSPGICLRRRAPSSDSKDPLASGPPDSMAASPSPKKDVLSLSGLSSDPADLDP

Usually inhibition stands for the relative decrease from the control value, in per cent. In the case of `Cl.NCC1C2CC3CC(C2)CC1(C(=O)O)C3` (stereo unspecified), the Activity entry in the data set filed under Rattus norvegicus [1], in the data set filed under Rattus norvegicus [2] and in the data set listed under Rattus norvegicus [3] was “Non-toxic” each time. Further, the inhibition entry (in [4]; in [5]; with HEK293 [6]; with HEK293 [11]) was “inactive” each time. Besides, the inhibition entry (in the data set on HEK293 [7]; in the data set with HEK293 [8]; with HEK293 [10]; with HEK293 [12]; in data set [13]) was “Active” in each case. In addition, in the data set on HEK293 [9], the inhibition turned out to be 30%. Besides, in the data set with Rattus norvegicus [14], the result was inactive. Further, the result in the data set on Rattus norvegicus [15] and in the data set on Rattus norvegicus [16] was Active.
